These results are taken from ChEMBL document CHEMBL1148599, “Antitumor benzothiazoles. 26.(1) 2-(3,4-dimethoxyphenyl)-5-fluorobenzothiazole (GW 610, NSC 721648), a simple fluorinated 2-arylbenzothiazole, shows potent and selective inhibitory activity against lung, colon, and breast cancer cell lines” (2006).

Activity calls are given as the source filed them. The rule behind the calls is not given here. Some results are limits rather than exact numbers.

Assay [1] has as its system MDA-MB-468. The assay is described as follows: Antiproliferative activity against human breast cancer cell line MDA468. Format: functional. In a few lines: (§1)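 Cells kept in RPMI 1640 with 2 mM L-glutamine and 10% FCS at 37 °C, 5% CO2. Seeded 5 × 10³/well, left 24 h to adhere, then exposed 72 h to 0.1 nM–100 µM final (DMSO stocks diluted in medium, n = 8). MTT 400 µg/mL final added at dosing and at 72 h, 4 h at 37 °C. Formazan dissolved in DMSO:glycine pH 10.5, A550 read. GI50 from triplicate tests.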

The subject of assay [2] is KM12. Briefly: Antiproliferative activity against human colon cancer cell line KM12. Format: functional. In a few lines: as §1
Assay [3] deals with MCF7. Briefly: Antiproliferative activity against human breast cancer cell line MCF7. The assay is classed as functional. In short, it runs like this:
as §1

The test system of assay [4] is HCC 2998. The assay is described as follows: Antiproliferative activity against human colon cancer cell line HCC2998. Format: functional. In a few lines:
as §1

In assay [5] the test system is MCF7. Briefly: Ability to induce CYP1A1 protein expression in […] human breast cancer cell line MCF7. Format: functional, cell-based. In short, it runs like this: (§2)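 Whole-cell lysates from untreated cultures and from cells exposed 24 h to 10 nM–10 µM compound. Protein-normalized samples heated 95 °C 5 min, run on 10% SDS-PAGE and electroblotted to PVDF. Probed with polyclonal anti-human CYP1A1/1A2 antiserum and an alkaline phosphatase secondary, developed with BCIP/NBT. Recombinant CYP1A1 served as positive control for the 52 kDa band.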

In assay [6] the test system is MDA-MB-468. The assay is described as follows: Ability to induce CYP1A1 protein expression in […] human breast cancer cell line MDA468. Format: functional, cell-based. In short, it runs like this: as §2
The test system of assay [7] is KM12. The assay is described as follows: Ability to induce CYP1A1 protein expression in sensitive human colon cancer cell line KM12. The assay is classed as functional, cell-based. In a few lines: as §2
For assay [8], the system named is HCC 2998. The assay is described as follows: Ability to induce CYP1A1 protein expression in sensitive human colon cancer cell line HCC2998. The assay is classed as functional, cell-based. In a few lines:
as §2

`COCOc1ccc(-c2nc3cc(F)ccc3s2)cc1OC`: the GI50 in assay [1] worked out at 0.048 µM; in assay [2] it was 19.2 µM; in assay [3], 0.065 µM; in assay [4], 53.5 µM.

Turning to `COc1ccc(-c2nc3ccccc3s2)cc1OC`, the 50% growth inhibitory concentration (GI50) worked out at 0.53 µM in assay [1], 74.2 µM in assay [2], 52.7 µM in assay [3] and 42.5 µM in assay [4]. Moreover, the result in assay [5] and in assay [6] was Active.

Take `COc1ccc(-c2nc3cc(F)ccc3s2)c(OC)c1OC`: the GI50 was found to be 0.12 µM in assay [1], 14.2 µM in assay [2], 0.023 µM in assay [3] and 0.037 µM in assay [4].

As to `COc1ccc(-c2nc3ccc(F)cc3s2)cc1OC`, the GI50 is 0.005 µM in assay [1], 24.1 µM in assay [2], 0.062 µM in assay [3] and 6.21 µM in assay [4].

As for `COc1ccc(-c2nc3cc(F)ccc3s2)cc1O`, the GI50 in assay [1] is 0.05 µM; in assay [2], 18.4 µM; in assay [3], 0.5 µM; in assay [4] it was 7.6 µM.

`COc1ccc(-c2nc3cc(F)ccc3s2)cc1OC`: the outcome in assay [7] and in assay [8] was inactive. The values for the GI50 in assay [1] and in assay [2] were under 0.0001 µM and 0.29 µM, respectively. For the same compound, the outcome in assay [5] and in assay [6] was Active.

In the case of `COc1ccc(-c2nc3cc(F)ccc3s2)cc1I`, the GI50 was found to be 0.36 µM in assay [1], 6.9 µM in assay [2], 0.82 µM in assay [3] and 0.94 µM in assay [4].

Consider `Oc1ccc(-c2nc3cc(F)ccc3s2)cc1O`, for which the 50% growth inhibitory concentration (GI50) in assay [1] came to 0.19 µM; in assay [2] it was 13 µM; in assay [3] it was 0.72 µM; in assay [4], 1.64 µM.

Turning to `COc1cc(-c2nc3cc(F)ccc3s2)cc(OC)c1OC`, the GI50 in assay [1] is 0.0021 µM; in assay [2], 13 µM; in assay [3] it was 0.0019 µM; in assay [4], 21.1 µM.

As to `COc1ccc(-c2nc3cc(F)ccc3s2)cc1Cl`, the GI50 is 0.48 µM in assay [1], 7.05 µM in assay [2], 0.76 µM in assay [3] and 2.5 µM in assay [4].

As for `c1ccc2sc(-c3ccc4c(c3)OCO4)nc2c1`, the GI50 in assay [1] turned out to be 0.8 µM; in assay [2] it was 98.6 µM; in assay [3], 57.8 µM; in assay [4], 68.3 µM.

Consider `COc1ccc(-c2nc3c(F)cccc3s2)cc1OC`, for which the GI50 in assay [1] is 0.005 µM; in assay [2] it was 0.85 µM; in assay [3] it was 0.005 µM; in assay [4] it was 1.06 µM.

`CCOc1ccc(-c2nc3cc(F)ccc3s2)cc1OCC`: the GI50 in assay [1] came to 0.055 µM; in assay [2], 38.5 µM.

For the compound `COc1ccc(-c2nc3cc(Br)ccc3s2)cc1OC`, the GI50 was 0.77 µM in assay [1], 65.2 µM in assay [2], 13.6 µM in assay [3] and 20 µM in assay [4].

For the compound `COc1ccc(-c2nc3cc(F)ccc3s2)cc1`, the GI50 in assay [1] stood at 0.33 µM; in assay [2] it was 24.6 µM; in assay [3] it was 0.49 µM; in assay [4], 12.4 µM.

`Cc1cc(-c2nc3ccccc3s2)ccc1N`: the GI50 in assay [1] is under 0.0001 µM; in assay [2], over 100 µM; in assay [4], over 100 µM.

Turning to `Oc1ccc(-c2nc3ccccc3s2)cc1O`, the GI50 in assay [1] was found to be 0.22 µM; in assay [2], 15.6 µM; in assay [3] it was 2.19 µM; in assay [4], 6.99 µM.

As for `COc1cc(-c2nc3cc(F)ccc3s2)cc(O)c1OC`, the GI50 in assay [1] amounted to 0.088 µM; in assay [2] it was 47.5 µM; in assay [3] it was 0.653 µM; in assay [4], 6.49 µM.

For `COc1ccc(-c2nc3cc(F)ccc3s2)cc1Br`, the GI50 was 0.42 µM in assay [1], 6.7 µM in assay [2], 0.85 µM in assay [3] and 3.45 µM in assay [4].

As to `Cc1cc(-c2nc3cc(F)ccc3s2)ccc1N`, the results for the GI50 in assay [1], in assay [2] and in assay [4] were under 0.0001 µM, over 100 µM and over 100 µM, respectively.

Take `Fc1ccc2sc(-c3ccc4c(c3)OCO4)nc2c1`: the GI50 in assay [1] was found to be 0.57 µM; in assay [2] it was 25.1 µM; in assay [3], 20.7 µM; in assay [4], 22.3 µM. The outcome in assay [5] and in assay [6] was Active.

For the compound `COc1ccc(-c2nc3cc(F)ccc3s2)cc1F`, the GI50 stood at 0.64 µM in assay [1], 20.6 µM in assay [2], 0.87 µM in assay [3] and 13.7 µM in assay [4].

In the case of `COc1cc(-c2nc3cc(F)ccc3s2)ccc1O`, the GI50 stood at 0.17 µM in assay [1], 47.3 µM in assay [2], 0.75 µM in assay [3] and 1.04 µM in assay [4].

`COc1ccc(-c2nc3cc(Cl)ccc3s2)cc1OC`: the GI50 in assay [1] is 1 µM; in assay [2], 12.4 µM; in assay [3] it was 27.9 µM; in assay [4], 4.88 µM.

Turning to `COc1cc(OC)cc(-c2nc3cc(F)ccc3s2)c1`, the GI50 was found to be 0.31 µM in assay [1], 7.55 µM in assay [2], 1.23 µM in assay [3] and 5.21 µM in assay [4].

On to `COc1ccc(-c2nc3cc(F)ccc3s2)cc1C`, for which the GI50 in assay [1] was 0.058 µM; in assay [2] it was 18.6 µM; in assay [3], 0.048 µM; in assay [4] it was 0.54 µM.

Consider `CCOc1cc(-c2nc3cc(F)ccc3s2)ccc1OC`, for which the GI50 is 0.092 µM in assay [1], 5.42 µM in assay [2], 0.08 µM in assay [3] and 3.32 µM in assay [4].
